How the values were obtained:
DU-145 = experiment: Cytotoxicity against human DU145 cells after 48 hrs by SRB assay; format: functional, cell-based; settings: Homo sapiens, DU-145, 48 h; for CC50: read-out: LC50 (the source's name)
How it was run: (§1)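 Cells grown in RPMI 1640 with 10% FBS and penicillin/streptomycin at 37 °C and 5% CO₂, trypsinized, then seeded at 5 × 10³/well. After 18 h drug-free attachment, samples in DMSO/EtOH/PBS (0.5:0.5:99) were added for 48 h continuous exposure. Cells were fixed with cold TCA (1 h, 4 °C) and stained with SRB (10 min). Tris-solubilized stain read at 490 nm. Triplicate wells, mean ± SD; GI₅₀ derived.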

LNCaP = experiment: Cytotoxicity against human LNcaP cells after 48 hrs by SRB assay; format: functional; settings: for CC50: read-out: LC50 (the source's name); how it was run: as §1
[1] = Cytotoxicity against human IGROV cells after 48 hrs by SRB assay; format: functional; settings: read-out: LC50 (the source's name); how it was run: as §1
[2] = Cytotoxicity against human IGROV-ET cells after 48 hrs by SRB assay; format: functional; settings: for CC50: read-out: LC50 (the source's name); how it was run: as §1
SK-MEL-28 = experiment: Cytotoxicity against human SK-MEL-28 cells after 48 hrs by SRB assay; format: functional, cell-based; settings: Homo sapiens, SK-MEL-28, 48 h; for GI50: read-out: GI50; for CC50: read-out: LC50 (the source's name); how it was run: as §1
A549 = experiment: Cytotoxicity against human A549 cells after 48 hrs by SRB assay; format: functional, cell-based; settings: Homo sapiens, A549, 48 h; how it was run: as §1
K562 = experiment: Cytotoxicity against human K562 cells after 48 hrs by SRB assay; format: functional; settings: K562, 48 h; for CC50: read-out: LC50 (the source's name); how it was run: as §1
PANC-1 = experiment: Cytotoxicity against human PANC1 cells after 48 hrs by SRB assay; format: functional; settings: PANC-1, 48 h; for CC50: read-out: LC50 (the source's name); how it was run: as §1
HT-29 = experiment: Cytotoxicity against human HT29 cells after 48 hrs by SRB assay; format: functional, cell-based; settings: Homo sapiens, HT-29, 48 h; for CC50: read-out: LC50 (the source's name); how it was run: as §1
LoVo [3] = experiment: Cytotoxicity against human LoVo cells after 48 hrs by SRB assay; format: functional; settings: for CC50: read-out: LC50 (the source's name)
LoVo [4] = experiment: Cytotoxicity against human doxorubicin resistant LoVo cells after 48 hrs by SRB assay; format: functional; settings: for CC50: read-out: LC50 (the source's name); how it was run: as §1
HeLa = experiment: Cytotoxicity against human HeLa cells after 48 hrs by SRB assay; format: functional; settings: read-out: LC50 (the source's name); how it was run: as §1
[5] = Cytotoxicity against human HeLa-APL cells after 48 hrs by SRB assay; format: functional; how it was run: as §1

| Compound | CC50 (DU-145) | GI50 (LNCaP) | TGI (LNCaP) | CC50 (LNCaP) | CC50 [1] | GI50 [2] | GI50 ([2]; read-out: GI50) | CC50 [2] | TGI (SK-MEL-28) | GI50 (SK-MEL-28) | CC50 (SK-MEL-28) | LC50 (A549) | CC50 (K562) | GI50 (PANC-1) | CC50 (PANC-1) | CC50 (HT-29) | CC50 (LoVo [3]) | CC50 (LoVo [4]) | CC50 (HeLa) | LC50 (concentration giving 50% net cell kill) [5] | other results |
| --- | --- | --- | --- | --- | --- | --- | --- | --- | --- | --- | --- | --- | --- | --- | --- | --- | --- | --- | --- | --- | --- |
| C/C=C1\NC(=O)[C@H](Cc2ccccc2)NC(=O)[C@@H](C(C)C)NC(=O)[C@@H]([C@H](C)CC)NC(=O)[C@H](NC(=O)[C@H](NC(=O)[C@H](CCCN)NC(=O)[C@H]2CCCN2C(=O)[C@H](NC(=O)[C@@H](NC(=O)[C@@H](NC(=O)[C@@H](NC(=O)CCCC(C)C)C(C)C)[C@@H](C)O)C(C)C)C(C)C)[C@H](C)CC)[C@H](C)OC(=O)[C@H](C(C)C)NC1=O | 842 nM | 853 nM | 911 nM | 967 nM | 668 nM | 529 nM | 2890 nM | 527 nM | 1030 nM | 1000 nM | 1060 nM | 1040 nM | 153 nM | 1510 nM | 1590 nM | 501 nM | 2090 nM | 2880 nM | 1020 nM | 969 nM | GI50 (DU-145): 771 nM; GI50 (DU-145; read-out: GI50): 549 nM; TGI (A549): 1180 nM; GI50 (A549; read-out: GI50): 1330 nM; TGI (PANC-1): 1560 nM; GI50 (HT-29): 635 nM; TGI (HT-29): 728 nM; GI50 (LoVo [3]): 1300 nM; TGI (LoVo [3]): 3250 nM; GI50 (LoVo [4]): 1760 nM; TGI (LoVo [4]): 2250 nM; GI50 [5]: 1040 nM; TGI [5]: 1510 nM |
| C/C=C1\NC(=O)[C@H](Cc2ccccc2)NC(=O)[C@@H](C(C)C)NC(=O)[C@@H]([C@H](C)CC)NC(=O)[C@H](NC(=O)[C@H](NC(=O)[C@H](CCCN)NC(=O)[C@@H]2CC[C@H](c3ccccc3)N2C(=O)[C@H](NC(=O)[C@@H](NC(=O)[C@@H](NC(=O)[C@H](NC(=O)CC[C@@H](C)CC)C(C)C)[C@@H](C)O)C(C)C)C(C)C)[C@H](C)CC)[C@H](C)OC(=O)[C@H](C(C)C)NC1=O | 1360 nM | – | – | 1550 nM | 499 nM | – | – | 5220 nM | – | – | 1540 nM | 6440 nM | 2080 nM | – | 1940 nM | 643 nM | 756 nM | 1780 nM | 1040 nM | 938 nM | GI50 (LoVo [3]): 7330 nM; TGI (LoVo [3]): 6170 nM |
| C/C=C1\NC(=O)[C@H](Cc2ccccc2)NC(=O)[C@@H](C(C)C)NC(=O)[C@@H]([C@H](C)CC)NC(=O)[C@H](NC(=O)[C@H](NC(=O)[C@H](CCCN)NC(=O)[C@@H]2CCCN2C(=O)[C@H](NC(=O)[C@@H](NC(=O)[C@@H](NC(=O)[C@H](NC(=O)CC[C@@H](C)CC)C(C)C)[C@@H](C)O)C(C)C)C(C)C)[C@H](C)CC)[C@H](C)OC(=O)[C@H](C(C)C)NC1=O | 1430 nM | – | – | 1630 nM | 525 nM | – | – | 549 nM | – | – | 1620 nM | 6780 nM | 2180 nM | – | 2040 nM | 6760 nM | 794 nM | 1870 nM | 1090 nM | 986 nM | – |
| C/C=C1\NC(=O)[C@H](Cc2ccccc2)NC(=O)[C@@H](C(C)C)NC(=O)[C@@H]([C@H](C)CC)NC(=O)[C@H](NC(=O)[C@H](NC(=O)[C@H](CCCN)NC(=O)[C@H]2CCCN2C(=O)[C@H](NC(=O)[C@@H](NC(=O)[C@@H](NC(=O)[C@H]2CCCN2C(=O)CCCC(C)C)[C@@H](C)O)C(C)C)C(C)C)[C@H](C)CC)[C@H](C)OC(=O)[C@H](C(C)C)NC1=O | 1160 nM | 1160 nM | 1110 nM | 1060 nM | 768 nM | 608 nM | 4700 nM | 426 nM | 1240 nM | 1050 nM | 1140 nM | 1240 nM | 1800 nM | 2750 nM | 2820 nM | 1140 nM | 1500 nM | 3270 nM | 1090 nM | 1010 nM | GI50 (K562): 1310 nM; TGI (K562): 1530 nM; TGI (PANC-1): 3800 nM; GI50 (LoVo [4]): 3510 nM; TGI (LoVo [4]): 3370 nM; GI50 [5]: 1180 nM; TGI [5]: 1650 nM |

— ChEMBL document CHEMBL1156597, “Structure-activity relationship of kahalalide F synthetic analogues” (J Med Chem, 2008)
